Measured values from ChEMBL document CHEMBL4689842, “EUbOPEN Chemogenomics Library wave 1” (2021).

Tests used:
HEK-293T = test: Multiplex assay against HEK293T; format: toxicity, cell-based; conditions: human;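 on Population Tubulin-Different-Phenotype (%): share of the cells with healthy nuclei that show this phenotype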
Method in brief: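 Values for tubulin, mitochondrial-mass and membrane-permeability phenotypes are per cents of cells with healthy nuclei. These cells were identified by CellPathfinder machine-learning gating of live cells that had been stained at seeding with Hoechst33342, BioTracker Green Microtubule Cytoskeleton Dye, MitoTracker Red and Annexin V Alexa Fluor 680 and imaged on a CQ1 microscope at 37°C and 5% CO2 after compound addition. The gating first set Hoechst high-intensity objects apart from normal cells, then split normal cells into healthy, pyknosed or fragmented nuclei, and pyknosed cells into mitotic or apoptotic.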

Fibroblast = test: Incucyte cell viability with human fibroblast; format: toxicity, cell-based; conditions: 10 µM, compound concentration 10 uM; further: filed as whole numbers so only -1 and 0 and 1 occur
[1] = 12 h, 1 µM, compound concentration 1 uM, replicate 1
[2] = 12 h, 1 µM, compound concentration 1 uM, replicate 2
[3] = 12 h, 10 µM, compound concentration 10 uM, replicate 1
[4] = 12 h, 10 µM, compound concentration 10 uM, replicate 2
[5] = 24 h, 1 µM, compound concentration 1 uM, replicate 1
[6] = 24 h, 1 µM, compound concentration 1 uM, replicate 2
[7] = 24 h, 10 µM, compound concentration 10 uM, replicate 1
[8] = 24 h, 10 µM, compound concentration 10 uM, replicate 2
[9] = 48 h, 1 µM, compound concentration 1 uM, replicate 1
[10] = 48 h, 1 µM, compound concentration 1 uM, replicate 2
[11] = 48 h, 10 µM, compound concentration 10 uM, replicate 1
[12] = 48 h, 10 µM, compound concentration 10 uM, replicate 2

## CCc1cc2c(cc1CC)CC(NC[C@H](O)c1ccc(O)c3[nH]c(=O)ccc13)C2 [INDACATEROL]
HEK-293T; [1]
  Population Apoptotic (%): 48%
  Population Fragmented Nuclei (%): 10%
  Population Healthy Nuclei (%): 47%
  Population Hoechst High Intensity Objects (%): 16%
  Population Membrane Permeable-Phenotype (%): 4%
  Population Mitochondria Different-Phenotype (%): 74%
  Population Mitotic Cells (%): 51%
  Population Normal (%): 83%
  Population Pyknosed Nuclei (%): 42%
  Population Tubulin-Different-Phenotype (%): 53%
  Total Cell Count: 240
HEK-293T; [2]
  Population Apoptotic (%): 6%
  Population Fragmented Nuclei (%): 8%
  Population Healthy Nuclei (%): 36%
  Population Hoechst High Intensity Objects (%): 3%
  Population Membrane Permeable-Phenotype (%): 10%
  Population Mitochondria Different-Phenotype (%): 50%
  Population Mitotic Cells (%): 93%
  Population Normal (%): 96%
  Population Pyknosed Nuclei (%): 55%
  Population Tubulin-Different-Phenotype (%): 51%
  Total Cell Count: 228
HEK-293T; [3]
  Population Apoptotic (%): 93%
  Population Fragmented Nuclei (%): 19%
  Population Healthy Nuclei (%): 12%
  Population Hoechst High Intensity Objects (%): 30%
  Population Membrane Permeable-Phenotype (%): 0%
  Population Mitochondria Different-Phenotype (%): 61%
  Population Mitotic Cells (%): 6%
  Population Normal (%): 69%
  Population Pyknosed Nuclei (%): 67%
  Population Tubulin-Different-Phenotype (%): 61%
  Total Cell Count: 204
HEK-293T; [4]
  Population Apoptotic (%): 82%
  Population Fragmented Nuclei (%): 8%
  Population Healthy Nuclei (%): 17%
  Population Hoechst High Intensity Objects (%): 12%
  Population Membrane Permeable-Phenotype (%): 3%
  Population Mitochondria Different-Phenotype (%): 90%
  Population Mitotic Cells (%): 17%
  Population Normal (%): 87%
  Population Pyknosed Nuclei (%): 74%
  Population Tubulin-Different-Phenotype (%): 87%
  Total Cell Count: 215
HEK-293T; [5]
  Population Apoptotic (%): 48%
  Population Fragmented Nuclei (%): 10%
  Population Healthy Nuclei (%): 57%
  Population Hoechst High Intensity Objects (%): 16%
  Population Membrane Permeable-Phenotype (%): 4%
  Population Mitochondria Different-Phenotype (%): 70%
  Population Mitotic Cells (%): 52%
  Population Normal (%): 83%
  Population Pyknosed Nuclei (%): 32%
  Population Tubulin-Different-Phenotype (%): 43%
  Total Cell Count: 279
HEK-293T; [6]
  Population Apoptotic (%): 22%
  Population Fragmented Nuclei (%): 7%
  Population Healthy Nuclei (%): 55%
  Population Hoechst High Intensity Objects (%): 2%
  Population Membrane Permeable-Phenotype (%): 3%
  Population Mitochondria Different-Phenotype (%): 42%
  Population Mitotic Cells (%): 77%
  Population Normal (%): 97%
  Population Pyknosed Nuclei (%): 37%
  Population Tubulin-Different-Phenotype (%): 55%
  Total Cell Count: 282
HEK-293T; [7]
  Population Apoptotic (%): 98%
  Population Fragmented Nuclei (%): 22%
  Population Healthy Nuclei (%): 11%
  Population Hoechst High Intensity Objects (%): 33%
  Population Membrane Permeable-Phenotype (%): 6%
  Population Mitochondria Different-Phenotype (%): 50%
  Population Mitotic Cells (%): 1%
  Population Normal (%): 66%
  Population Pyknosed Nuclei (%): 65%
  Population Tubulin-Different-Phenotype (%): 50%
  Total Cell Count: 213
HEK-293T; [8]
  Population Apoptotic (%): 95%
  Population Fragmented Nuclei (%): 5%
  Population Healthy Nuclei (%): 20%
  Population Hoechst High Intensity Objects (%): 15%
  Population Membrane Permeable-Phenotype (%): 2%
  Population Mitochondria Different-Phenotype (%): 97%
  Population Mitotic Cells (%): 4%
  Population Normal (%): 84%
  Population Pyknosed Nuclei (%): 74%
  Population Tubulin-Different-Phenotype (%): 89%
  Total Cell Count: 219
HEK-293T; [9]
  Population Apoptotic (%): 43%
  Population Fragmented Nuclei (%): 12%
  Population Healthy Nuclei (%): 72%
  Population Hoechst High Intensity Objects (%): 9%
  Population Membrane Permeable-Phenotype (%): 0%
  Population Mitochondria Different-Phenotype (%): 45%
  Population Mitotic Cells (%): 56%
  Population Normal (%): 90%
  Population Pyknosed Nuclei (%): 14%
  Population Tubulin-Different-Phenotype (%): 33%
  Total Cell Count: 393
HEK-293T; [10]
  Population Apoptotic (%): 22%
  Population Fragmented Nuclei (%): 7%
  Population Healthy Nuclei (%): 73%
  Population Hoechst High Intensity Objects (%): 7%
  Population Membrane Permeable-Phenotype (%): 5%
  Population Mitochondria Different-Phenotype (%): 17%
  Population Mitotic Cells (%): 77%
  Population Normal (%): 92%
  Population Pyknosed Nuclei (%): 18%
  Population Tubulin-Different-Phenotype (%): 49%
  Total Cell Count: 448
HEK-293T; [11]
  Population Apoptotic (%): 91%
  Population Fragmented Nuclei (%): 29%
  Population Healthy Nuclei (%): 2%
  Population Hoechst High Intensity Objects (%): 35%
  Population Membrane Permeable-Phenotype (%): 25%
  Population Mitochondria Different-Phenotype (%): 25%
  Population Mitotic Cells (%): 8%
  Population Normal (%): 64%
  Population Pyknosed Nuclei (%): 67%
  Population Tubulin-Different-Phenotype (%): 0%
  Total Cell Count: 209
HEK-293T; [12]
  Population Apoptotic (%): 98%
  Population Fragmented Nuclei (%): 9%
  Population Healthy Nuclei (%): 17%
  Population Hoechst High Intensity Objects (%): 17%
  Population Membrane Permeable-Phenotype (%): 6%
  Population Mitochondria Different-Phenotype (%): 96%
  Population Mitotic Cells (%): 1%
  Population Normal (%): 82%
  Population Pyknosed Nuclei (%): 73%
  Population Tubulin-Different-Phenotype (%): 96%
  Total Cell Count: 214
Fibroblast; 0 h, replicate number 1, timepoint 0 hours
  Growth Rate: 1
Fibroblast; 6 h, replicate number 2, timepoint 6 hours
  Growth Rate: 0
Fibroblast; 12 h, replicate number 1, timepoint 12 hours
  Growth Rate: 0
Fibroblast; 18 h, replicate number 1, timepoint 18 hours
  Growth Rate: 0
Fibroblast; 24 h, replicate number 1, timepoint 24 hours
  Growth Rate: 0
